Experimental data as given in ChEMBL document CHEMBL1125845, “Indazolinones, a new series of redox-active 5-lipoxygenase inhibitors with built-in selectivity and oral activity” (J Med Chem, 1991).
pIC50: −log10 of the molar value.

What was measured:
Cyclooxygenase [1] = biological target: T1, Cyclooxygenase (Rattus norvegicus, UniProt P35355+Q63921); experiment: In vitro inhibition of PGE-2 production was measured in rat blood; type: functional
T1 sequence (P35355 whole entry): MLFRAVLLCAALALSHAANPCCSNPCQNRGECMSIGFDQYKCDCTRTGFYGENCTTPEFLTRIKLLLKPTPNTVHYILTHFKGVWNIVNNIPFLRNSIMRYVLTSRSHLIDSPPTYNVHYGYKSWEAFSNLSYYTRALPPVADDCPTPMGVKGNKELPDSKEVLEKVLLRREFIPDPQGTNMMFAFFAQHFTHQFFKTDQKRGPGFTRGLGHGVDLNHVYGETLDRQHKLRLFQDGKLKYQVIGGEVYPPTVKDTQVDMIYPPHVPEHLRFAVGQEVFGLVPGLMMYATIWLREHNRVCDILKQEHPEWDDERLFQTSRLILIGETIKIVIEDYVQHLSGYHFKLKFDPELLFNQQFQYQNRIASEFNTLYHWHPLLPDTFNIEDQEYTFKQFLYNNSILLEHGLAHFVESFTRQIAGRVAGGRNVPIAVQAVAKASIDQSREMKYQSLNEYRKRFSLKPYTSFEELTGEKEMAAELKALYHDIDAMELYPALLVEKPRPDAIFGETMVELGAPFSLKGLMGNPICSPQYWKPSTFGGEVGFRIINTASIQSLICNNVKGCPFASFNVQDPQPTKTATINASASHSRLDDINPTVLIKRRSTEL
T1 sequence (Q63921 whole entry): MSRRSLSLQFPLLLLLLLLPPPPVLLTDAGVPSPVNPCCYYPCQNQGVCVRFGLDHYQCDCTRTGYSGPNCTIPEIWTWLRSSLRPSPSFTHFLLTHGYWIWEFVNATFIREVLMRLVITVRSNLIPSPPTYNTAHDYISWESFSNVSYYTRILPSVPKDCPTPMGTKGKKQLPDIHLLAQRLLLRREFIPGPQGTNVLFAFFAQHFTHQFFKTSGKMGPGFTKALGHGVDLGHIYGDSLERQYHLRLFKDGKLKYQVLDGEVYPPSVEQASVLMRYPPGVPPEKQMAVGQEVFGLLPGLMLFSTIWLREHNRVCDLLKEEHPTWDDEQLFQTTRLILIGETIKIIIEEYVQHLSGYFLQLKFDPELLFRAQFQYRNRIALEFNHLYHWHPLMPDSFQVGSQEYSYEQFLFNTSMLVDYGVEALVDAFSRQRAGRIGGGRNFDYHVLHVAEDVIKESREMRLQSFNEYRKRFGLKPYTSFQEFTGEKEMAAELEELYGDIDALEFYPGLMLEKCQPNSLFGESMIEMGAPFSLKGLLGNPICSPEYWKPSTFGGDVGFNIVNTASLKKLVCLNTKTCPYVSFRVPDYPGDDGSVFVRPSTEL

[2] = biological target: T2, Polyunsaturated fatty acid 5-lipoxygenase (Rattus norvegicus, UniProt P12527); experiment: In vitro inhibition of LTB4 production was measured in rat blood; type: functional
T2 sequence (P12527 whole entry): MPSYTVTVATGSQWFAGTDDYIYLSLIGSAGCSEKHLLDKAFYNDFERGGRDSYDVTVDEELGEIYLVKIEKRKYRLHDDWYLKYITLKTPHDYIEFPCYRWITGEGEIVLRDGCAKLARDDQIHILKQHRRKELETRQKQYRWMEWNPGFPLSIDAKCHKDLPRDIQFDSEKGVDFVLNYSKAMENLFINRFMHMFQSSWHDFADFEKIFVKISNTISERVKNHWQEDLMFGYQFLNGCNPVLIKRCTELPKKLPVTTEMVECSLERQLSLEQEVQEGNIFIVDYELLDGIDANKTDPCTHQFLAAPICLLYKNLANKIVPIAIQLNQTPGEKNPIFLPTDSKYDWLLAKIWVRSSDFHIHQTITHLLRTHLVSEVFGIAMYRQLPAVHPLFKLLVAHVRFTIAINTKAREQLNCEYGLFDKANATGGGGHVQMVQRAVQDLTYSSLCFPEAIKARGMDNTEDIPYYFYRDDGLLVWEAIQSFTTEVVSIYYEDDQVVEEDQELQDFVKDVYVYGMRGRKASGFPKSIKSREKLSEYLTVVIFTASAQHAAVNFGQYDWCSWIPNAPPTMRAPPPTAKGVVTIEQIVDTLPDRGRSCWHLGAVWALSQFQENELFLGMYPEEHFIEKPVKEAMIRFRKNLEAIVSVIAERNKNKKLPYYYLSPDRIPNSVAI
Procedure, shortened: (§1)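 Pooled heparinized blood from male Alderley Park Wistar rats (vena cava) held on ice; preincubated with compound in DMSO (1% final) 15 min at 37 °C, then A23187 (20 µg/mL) added for a further 15 min; stopped with cocktail of indomethacin, EGTA and azide; plasma LTB4 and PGE2 by radioimmunoassay. IC50 by nonlinear regression from two experiments.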

[3] = biological target: Polyunsaturated fatty acid 5-lipoxygenase (Canis lupus familiaris); experiment: Ex vivo inhibition of LTB4 production was measured in dog blood
Canis familiaris = species: Canis familiaris; experiment: In vitro test for the induction of the production of methemoglobin (MHb) in dog blood; type: functional, Canis lupus familiaris
Procedure, shortened: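 Pooled heparinized dog blood (leg vein) incubated with compound for 2 h at 37 °C; methemoglobin quantified by cooximeter.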

Cyclooxygenase [4] = biological target: T1, Cyclooxygenase; experiment: In vitro inhibition of PGE-2 (PG) production in rat blood; 3-30; type: functional; procedure, shortened: as §1

| IC50 (Cyclooxygenase [1]) [µM] | pIC50 [2] | ED50 [3] [mg/kg] | SMILES | other results |
| --- | --- | --- | --- | --- |
| 58 | 5.59 | 10 | Cc1ncccc1Cn1[nH]c2ccccc2c1=O |  |
|  | < 4.52 |  | c1ccc(COc2[nH]nc3ccccc23)cc1 |  |
| 39 | 6.00 | 10 | O=c1c2ccccc2[nH]n1Cc1cncc(Br)c1 |  |
| 30 |  |  | Oc1n[nH]c2ccccc12 | ED25 (Canis familiaris): 40 µM |
| > 100 |  |  | O=c1c2ccccc2[nH]n1Cc1cncs1 |  |
| 12 | 5.85 | 5 | O=c1c2ccccc2[nH]n1Cc1cccnc1Cl |  |
| 81 | 5.74 | 15 | Cc1cncc(Cn2[nH]c3ccccc3c2=O)c1 |  |
| 18 |  |  | O=c1c2ccccc2[nH]n1Cc1ccc2ccccc2c1 |  |
|  | 4.52 |  | O=c1[nH]n(-c2ccccc2)c2ccccc12 |  |
| 26 | 6.11 | > 100 | O=c1c2ccccc2[nH]n1CCCCc1ccccc1 |  |
| 100 | 6.21 | > 100 | O=c1c2ccccc2[nH]n1Cc1cccc2ccccc12 |  |
|  | < 4.52 | > 100 | Cn1c2ccccc2c(=O)n1Cc1ccccc1 |  |
|  | > 6.00 | 15 | O=c1c2ccccc2[nH]n1Cc1ccc(Cl)nc1 | IC50 (Cyclooxygenase [4]): 3 µM |
| 94 |  |  | O=c1c2ccccc2[nH]n1Cc1c[nH]c2ccccc12 |  |
| 5 |  |  | NC1=NN(c2cccc(C(F)(F)F)c2)CC1 [BW-755C] |  |
| 3 |  |  | O=C1CCN(c2ccccc2)N1 [PHENIDONE] |  |
| 30 |  |  | CC(Cc1ccc(O)c(O)c1)C(C)Cc1ccc(O)c(O)c1 (stereo unspecified) [NORDIHYDROGUAIARETIC ACID] |  |
| 18 |  |  | O=c1c2ccccc2[nH]n1Cc1ccccc1 |  |
|  | < 4.52 |  | COc1nn(Cc2ccccc2)c2ccccc12 |  |
| 13 |  |  | O=c1c2ccccc2[nH]n1Cc1ccco1 |  |

| IC50 (Cyclooxygenase [1]) [µM] | pIC50 [2] | ED50 [3] [mg/kg] | SMILES | other results |
| --- | --- | --- | --- | --- |
| 280 |  |  | O=c1c2ccccc2[nH]n1Cc1ccncc1 |  |
| 50 |  |  | O=c1cc(-c2ccccc2)oc2cc(O)c(O)c(O)c12 [BAICALEIN] |  |
|  | < 4.52 |  | Cn1c(=O)c2ccccc2n1Cc1ccccc1 |  |
| 17 |  |  | Cn1[nH]c2ccccc2c1=O | ED25 (Canis familiaris): 10 µM |
|  |  |  | CCCCCNC(=O)c1cccc2n[nH]c(O)c12 | ED25 (Canis familiaris): >250 µM |
| 2.7 |  |  | O=c1c2ccccc2[nH]n1-c1ccccc1 |  |
| 48 | 4.96 |  | C[C@@H](c1cccc2ccccc12)n1[nH]c2ccccc2c1=O |  |
| 21 | 5.60 | 10 | Cc1ccc(Cn2[nH]c3ccccc3c2=O)cn1 |  |
| 67 |  |  | O=c1c2ccccc2[nH]n1Cc1ccccn1 |  |
| 20 | 5.52 | > 100 | Cn1[nH]c(=O)c2ccccc21 |  |
| 31 | 5.47 |  | O=c1[nH]n(Cc2ccccc2)c2ccccc12 |  |
| > 30 | 5.52 | 5 | Cc1ccncc1Cn1[nH]c2ccccc2c1=O |  |
|  |  |  | COc1ccc(Cn2[nH]c3ccccc3c2=O)cn1 | IC50 (Cyclooxygenase [4]): 3 µM |
| 3.8 | 6.27 | > 100 | O=c1c2ccccc2[nH]n1CCCc1ccccc1 |  |
| 400 | 5.85 | > 100 | C[C@H](c1cccc2ccccc12)n1[nH]c2ccccc2c1=O |  |
|  |  |  | CCCCCNC(=O)c1cccc2[nH]n(C)c(=O)c12 | ED25 (Canis familiaris): >250 µM |
| > 300 |  |  | O=c1c2ccccc2[nH]n1Cc1cccnc1 | ED25 (Canis familiaris): 7.5 µM |
| 15 |  |  | O=c1c2ccccc2[nH]n1CCc1ccccc1 |  |
|  |  |  | CCCCCNC(=O)c1cccc2[nH]n(Cc3cccnc3)c(=O)c12 | ED25 (Canis familiaris): >250 µM |
| 26 |  |  | O=c1c2ccccc2[nH]n1Cc1cccs1 |  |

| SMILES | IC50 (Cyclooxygenase [1]) [µM] | pIC50 [2] | ED50 [3] [mg/kg] | other results |
| --- | --- | --- | --- | --- |
| O=c1c(O)c(-c2ccc(O)c(O)c2)oc2cc(O)cc(O)c12 [QUERCETIN] | 50 |  |  |  |
